Data: paper PMC13094344 (ACS chemical neuroscience, 2017)

Tests used:
hCB1R [1] = molecular target: T1, hCB1R (Homo sapiens, UniProt P21554); assay: Arrestin2 recruitment to hCB1R-GFP2 by BRET2; format: cell-based; conditions: for Arrestin2 recruitment by the compound alone: 1 nM – 10 μM, HEK293A or Neuro2a cells; for Log(αβ) / α (affinity modulation) / β (efficacy modulation) / τB (modulator efficacy): BRETEff, HEK293A, ± SD; for Log(αβ) / α (affinity modulation) / β (efficacy modulation): CP55,940 as agonist; for τB (modulator efficacy): fraction of the efficacy of CP55,940
T1 sequence (P21554 whole entry): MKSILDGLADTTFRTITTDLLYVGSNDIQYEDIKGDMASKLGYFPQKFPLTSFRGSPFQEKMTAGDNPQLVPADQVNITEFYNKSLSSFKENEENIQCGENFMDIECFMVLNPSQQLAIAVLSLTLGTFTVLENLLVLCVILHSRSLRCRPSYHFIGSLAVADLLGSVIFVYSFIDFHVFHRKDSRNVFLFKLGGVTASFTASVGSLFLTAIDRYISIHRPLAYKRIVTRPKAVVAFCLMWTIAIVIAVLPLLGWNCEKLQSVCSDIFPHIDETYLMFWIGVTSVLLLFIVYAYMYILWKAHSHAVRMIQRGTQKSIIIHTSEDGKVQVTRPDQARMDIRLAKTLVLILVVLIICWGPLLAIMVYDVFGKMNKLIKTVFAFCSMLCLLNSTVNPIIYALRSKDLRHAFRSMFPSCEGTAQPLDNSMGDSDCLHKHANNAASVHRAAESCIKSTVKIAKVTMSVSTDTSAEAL

hCB1R [2] = molecular target: T1, hCB1R; assay: cAMP luciferase reporter assay in HEK-CRE cells transfected with hCB1R-GFP2; format: cell-based; conditions: for Log(αβ) / α (affinity modulation) / β (efficacy modulation): CP55,940 as agonist, ± SD; for τB (modulator efficacy): fraction of the efficacy of CP55,940, ± SD
hCB1R [3] = molecular target: T1, hCB1R; assay: ERK1/2 phosphorylation, In-cell western; format: cell-based; conditions: 1 nM – 10 μM; HEK293A and Neuro2a cells
hCB1R [4] = molecular target: T1, hCB1R; assay: PLCβ3 phosphorylation, In-cell western; format: cell-based; conditions: 1 nM – 10 μM; HEK293A and Neuro2a cells
hCB1R [5] = assay: Induced signaling bias, cAMP inhibition versus arrestin2 recruitment, ΔLog; format: cell-based, human; conditions: CP55,940, 95% CI; for ΔLog(αβ): cAMP versus arrestin2 (BRET2); for Induced Bias: toward inhibition of cAMP production over arrestin2 recruitment
Procedure, shortened: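 Arrestin2 arm: HEK293A cells were transfected with hCB1R-GFP2 and arrestin2-Rluc. Cells were suspended in BRET buffer 48 h later and read by BRET2 (coelenterazine 400a 50 μM; emissions 405/510 nm). cAMP arm: HEK-CRE cells carried hCB1R-GFP2 and were read by luciferase reporter in 10 µM forskolin. CP55,940 1 nM–10 µM ± test compound 1 nM–10 µM, 0.1% DMSO. Data were fit to an allosteric binding plus Black-Leff operational model, with four independent estimates.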

hCB1R [6] = molecular target: T1, hCB1R; assay: [3H]CP55,940 binding to CHO-hCB1R membranes; conditions: 10 μM
CB1R [7] = molecular target: T2, CB1R (Mus musculus, UniProt P47746); assay: Electrically-evoked contractions of mouse isolated vas deferens
T2 sequence (P47746 whole entry): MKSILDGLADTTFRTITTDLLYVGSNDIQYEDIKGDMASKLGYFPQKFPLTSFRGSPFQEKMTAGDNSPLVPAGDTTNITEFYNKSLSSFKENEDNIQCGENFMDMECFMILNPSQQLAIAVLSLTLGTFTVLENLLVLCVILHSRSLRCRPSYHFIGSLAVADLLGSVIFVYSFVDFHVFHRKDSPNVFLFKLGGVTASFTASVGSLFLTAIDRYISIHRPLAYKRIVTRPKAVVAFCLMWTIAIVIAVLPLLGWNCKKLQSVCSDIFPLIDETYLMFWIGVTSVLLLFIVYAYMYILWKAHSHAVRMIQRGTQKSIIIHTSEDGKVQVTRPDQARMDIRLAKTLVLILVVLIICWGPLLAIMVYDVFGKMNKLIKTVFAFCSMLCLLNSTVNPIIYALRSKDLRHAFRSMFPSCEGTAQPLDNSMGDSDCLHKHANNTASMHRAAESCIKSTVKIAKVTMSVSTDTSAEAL

hCB2R = hCB2R (Homo sapiens, UniProt P34972); assay: [3H]CP55,940 binding to CHO-hCB2R membranes; conditions: data not shown
hCB2R, sequence (P34972 whole entry): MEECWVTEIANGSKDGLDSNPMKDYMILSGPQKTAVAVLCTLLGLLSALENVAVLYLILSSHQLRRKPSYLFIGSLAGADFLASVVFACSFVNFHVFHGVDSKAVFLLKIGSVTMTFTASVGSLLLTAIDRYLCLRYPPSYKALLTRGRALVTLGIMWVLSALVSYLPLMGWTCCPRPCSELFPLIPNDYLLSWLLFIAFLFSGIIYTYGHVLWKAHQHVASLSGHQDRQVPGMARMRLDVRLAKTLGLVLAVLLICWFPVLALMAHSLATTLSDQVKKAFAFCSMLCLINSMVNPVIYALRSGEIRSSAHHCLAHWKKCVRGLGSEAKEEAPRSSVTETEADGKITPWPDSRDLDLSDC
Procedure, shortened: (§1)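 Filtration displacement assay with 0.7 nM [3H]CP55,940 in 50 mM Tris-HCl/50 mM Tris-base, 0.1% BSA, pH 7.4, run 60 min at 37 °C. Membranes were from CHO cells stably expressing hCB2R (50 µg protein) or from mouse whole brain. Test compound was added from 10 mM DMSO stock (0.1% DMSO final). Nonspecific binding used 1 µM unlabelled CP55,940; radioactivity was counted by liquid scintillation.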

CB1R [8] = molecular target: T2, CB1R; assay: [3H]CP55,940 binding to mouse brain membranes; conditions: 1 nM – 10 μM
Procedure, shortened: as §1

| SMILES | Arrestin2 recruitment by the compound alone (hCB1R [1]) | Log(αβ) (hCB1R [1]) | α (affinity modulation) (hCB1R [1]) | β (efficacy modulation) (hCB1R [1]) | τB (modulator efficacy) (hCB1R [1]) | Log(αβ) (hCB1R [2]) | α (affinity modulation) (hCB1R [2]) | β (efficacy modulation) (hCB1R [2]) | τB (modulator efficacy) (hCB1R [2]) | ERK phosphorylation by the compound alone (hCB1R [3]) | PLCβ3 phosphorylation by the compound alone (hCB1R [4]) | ΔLog(αβ) (hCB1R [5]) | Effect on [3H]CP55,940 binding (hCB1R [6]) | Induced Bias (hCB1R [5]) | Effect by itself on electrically-evoked contractions (CB1R [7]; 1 nM up to 10 μM, n=6, data not shown) | Effect on AEA-induced inhibition of electrically-evoked contractions (CB1R [7]; 1 μM modulator, AEA 10 and 100 nM) | Increase of [3H]CP55,940 binding to hCB2R (hCB2R; 10 μM) [%] | Effect on [3H]CP55,940 binding to hCB2R (hCB2R; up to 1 μM) | Effect on [3H]CP55,940 binding to mouse brain membranes (CB1R [8]) |
| --- | --- | --- | --- | --- | --- | --- | --- | --- | --- | --- | --- | --- | --- | --- | --- | --- | --- | --- | --- |
| O=[N+]([O-])C[C@@H](c1ccccc1)c1c(-c2ccccc2)[nH]c2ccccc12 [GAT229] | no effect | 0.97 ± 0.14 | 4.25 ± 1.5 | 2.3 ± 0.38 | 0 | 1.3 ± 0.35 | 2.25 ± 1.26 | 10.75 ± 4.43 | 0 | without effect | without effect | 0.34 (0.14 – 0.54) |  |  |  |  |  |  |  |
| O=[N+]([O-])C[C@H](c1ccccc1)c1c(-c2ccccc2)[nH]c2ccccc12 [GAT228] | increased arrestin2 recruitment in a concentration-dependent manner | 0.21 ± 0.10 | 2.5 ± 0.58 | 0.68 ± 0.09 | 0.19 ± 0.04 | −0.06 ± 0.36 | 1.08 ± 0.34 | 0.95 ± 0.5 | 0.15 ± 0.06 | increased | increased | −0.27 (−0.40 – −0.09) | weak PAM effect | 0.54 (0.35 – 0.81) |  |  |  |  |  |
| O=[N+]([O-])CC(c1ccccc1)c1c(-c2ccccc2)[nH]c2ccccc12 (centres unmarked) [GAT211] | increased arrestin2 recruitment in a concentration-dependent manner | 1.35 ± 0.04 | 24 ± 2.83 | 0.95 ± 0.06 | 0.15 ± 0.03 | 1.37 ± 0.06 | 21 ± 2 | 1.13 ± 0.19 | 0.19 ± 0.08 | increased | increased | 0.01 (−0.18 – 0.21) |  | n.s | no statistically significant effect | potentiated | 29 | no effect | enhanced |
